Consider 27 molecules from ChEMBL document CHEMBL1135065, “2-(anilinomethyl)imidazolines as alpha1A adrenergic receptor agonists: 2'-heteroaryl and 2'-oxime ether series” (Bioorg Med Chem Lett, 2002).

Assay [1] has as its target T1, Alpha-1D adrenergic receptor (Homo sapiens, UniProt P25100).
T1 sequence (P25100 whole entry): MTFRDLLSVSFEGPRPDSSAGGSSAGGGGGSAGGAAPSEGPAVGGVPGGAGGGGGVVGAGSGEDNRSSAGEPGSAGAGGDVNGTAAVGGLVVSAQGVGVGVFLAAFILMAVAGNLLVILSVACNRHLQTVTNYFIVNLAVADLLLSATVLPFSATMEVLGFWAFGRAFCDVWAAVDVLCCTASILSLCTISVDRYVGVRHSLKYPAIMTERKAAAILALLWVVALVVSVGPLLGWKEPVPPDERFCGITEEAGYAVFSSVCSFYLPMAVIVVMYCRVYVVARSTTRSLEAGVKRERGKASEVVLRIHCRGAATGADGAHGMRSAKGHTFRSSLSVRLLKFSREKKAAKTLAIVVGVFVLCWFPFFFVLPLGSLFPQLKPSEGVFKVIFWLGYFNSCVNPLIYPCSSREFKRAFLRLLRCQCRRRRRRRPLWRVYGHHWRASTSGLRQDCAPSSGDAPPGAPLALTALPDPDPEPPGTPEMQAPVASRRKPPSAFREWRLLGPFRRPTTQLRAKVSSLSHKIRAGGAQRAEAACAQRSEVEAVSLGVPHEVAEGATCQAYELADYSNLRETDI
The assay is described as follows: In vitro activation of human alpha-1D receptor expressed in rat-1 fibroblasts via calcium using mobilization through the Gq coupled PLC pathway as functional assay. Put shortly: (§1)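 Calcium mobilization via Gq/PLC was read by FLIPR with Calcium Green fluorescent dye. Eleven-point concentration–response curves, top concentration typically 5 µM, expressed as percent of the 40 µM phenylephrine response. Values are pEC50 and % maximal response, mean of at least two experiments.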

The target of assay [2] is T2, Alpha-1A adrenergic receptor (Homo sapiens, UniProt P35348).
T2 sequence (P35348 whole entry): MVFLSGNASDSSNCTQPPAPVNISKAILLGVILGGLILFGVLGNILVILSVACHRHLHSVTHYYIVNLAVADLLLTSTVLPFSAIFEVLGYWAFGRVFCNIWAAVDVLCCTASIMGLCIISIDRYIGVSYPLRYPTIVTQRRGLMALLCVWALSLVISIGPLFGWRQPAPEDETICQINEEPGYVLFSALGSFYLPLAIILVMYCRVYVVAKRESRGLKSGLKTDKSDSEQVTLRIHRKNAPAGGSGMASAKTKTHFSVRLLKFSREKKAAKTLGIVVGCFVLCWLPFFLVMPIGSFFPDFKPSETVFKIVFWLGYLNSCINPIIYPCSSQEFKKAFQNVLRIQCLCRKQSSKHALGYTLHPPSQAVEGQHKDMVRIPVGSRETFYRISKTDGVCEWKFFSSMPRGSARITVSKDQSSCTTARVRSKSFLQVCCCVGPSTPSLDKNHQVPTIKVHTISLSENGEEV
In words: In vitro activation of human alpha-1A receptor expressed in rat-1 fibroblasts via calcium mobilization through the Gq coupled PLC pathway as functional assay. Put shortly:
as §1

In assay [3] the target is T3, Alpha-1B adrenergic receptor (Homo sapiens, UniProt P35368).
T3 sequence (P35368 whole entry): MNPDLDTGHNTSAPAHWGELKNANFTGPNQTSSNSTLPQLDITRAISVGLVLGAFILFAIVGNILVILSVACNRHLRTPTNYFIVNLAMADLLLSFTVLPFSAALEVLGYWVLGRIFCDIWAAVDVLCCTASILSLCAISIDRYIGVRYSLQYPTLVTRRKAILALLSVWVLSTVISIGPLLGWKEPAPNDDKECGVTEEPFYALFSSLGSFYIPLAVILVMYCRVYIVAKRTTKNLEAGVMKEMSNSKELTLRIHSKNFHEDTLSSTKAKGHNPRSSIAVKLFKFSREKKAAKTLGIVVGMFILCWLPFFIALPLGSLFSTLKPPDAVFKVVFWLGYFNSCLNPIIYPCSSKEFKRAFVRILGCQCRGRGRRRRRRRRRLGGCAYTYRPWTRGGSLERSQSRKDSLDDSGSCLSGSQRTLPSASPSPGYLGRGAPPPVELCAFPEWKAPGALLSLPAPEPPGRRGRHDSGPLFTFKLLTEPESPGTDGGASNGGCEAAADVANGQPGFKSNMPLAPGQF
The assay is described as follows: In vitro activation of human Alpha-1B receptor expressed in rat-1 fibroblasts via calcium mobilization through the Gq coupled PLC pathway as functional assay.

For assay [4], the target named is T4, Alpha-1A adrenergic receptor (Homo sapiens) (UniProt P35348).
T4 sequence (whole entry): T2 sequence (P35348 whole entry)
The assay is described as follows: In vitro human alpha-1A receptor activation determined via calcium mobilization through the Gq coupled PLC pathway in rat-1 fibroblasts as percent maximum of phenylephrine response. It is filed as functional. An outline of the steps:
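Human α1A (clone #137–12) or α1D (clone #16–7) adrenoceptor stably expressed in Rat-1 fibroblasts. Calcium mobilization via Gq/PLC was read by FLIPR with Calcium Green fluorescent dye. Eleven-point concentration–response curves, top concentration typically 5 µM, expressed as percent of the 40 µM phenylephrine response. Values are pEC50 and % maximal response, mean of at least two experiments.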

The target in assay [5] is T2, Alpha-1A adrenergic receptor. In words: In vitro binding affinity against human Alpha-1A adrenergic receptor expressed in rat-1 fibroblasts cells. The assay is classed as cell-based, Fibroblast. Put shortly:
(§2)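 Radioligand binding on membranes from Rat-1 fibroblasts expressing human α1A, α1B or α1D adrenoceptor. Affinity reported as pIC50, mean of at least two experiments.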

The target of assay [6] is T3, Alpha-1B adrenergic receptor. The assay is described as follows: In vitro binding affinity against human Alpha-1B adrenergic receptor expressed in rat-1 fibroblasts. An outline of the steps:
as §2

The target of assay [7] is T1, Alpha-1D adrenergic receptor. In words: In vitro binding affinity against human Alpha-1D adrenergic receptor expressed in rat-1 fibroblasts. An outline of the steps:
as §2

The term EC50 denotes the concentration that produces a half-maximal response. A word on the IC50: it is the midpoint of a concentration-inhibition curve.

Regarding `Cc1cc(-c2ccccc2NCC2=NCCN2)on1`, the EC50 in assay [1] is over 100000 nM; in assay [2] it was 38.9 nM; in assay [3], 95.5 nM.
With `CO/N=C(\C)c1ccccc1NCC1=NCCN1`, the results for the EC50 in assay [1], in assay [2] and in assay [3] were over 5010 nM, 20.9 nM and over 5010 nM, respectively. For the same molecule, the Max in assay [4] was 92%.
As to `Cc1ccc(-c2ccccc2NCC2=NCCN2)s1`, the EC50 is over 100000 nM in assay [1], 36.3 nM in assay [2] and over 100000 nM in assay [3].
`Cc1ncc(-c2ccccc2NCC2=NCCN2)o1`: the results for the EC50 in assay [1], in assay [2] and in assay [3] were over 5010 nM, 110 nM and over 5010 nM, respectively.
On to `Cc1cccnc1-c1ccccc1NCC1=NCCN1`, for which the figures for the EC50 in assay [1], in assay [2] and in assay [3] were over 100000 nM, 24.5 nM and over 100000 nM, respectively.
Take `FC(F)(F)c1cccnc1-c1ccccc1NCC1=NCCN1`: the EC50 in assay [1] was over 100000 nM; in assay [2], 676 nM; in assay [3], over 100000 nM.
As for `Cc1nc(-c2ccccc2NCC2=NCCN2)cs1`, the EC50 is over 5010 nM in assay [1], 4.47 nM in assay [2] and 69.2 nM in assay [3].
The corresponding values for `Cc1noc(-c2ccccc2NCC2=NCCN2)n1` are over 5010 nM, 661 nM and over 5010 nM.
Turning to `CC/C(=N/OC)c1ccccc1NCC1=NCCN1`, the EC50 in assay [1] was over 5010 nM; in assay [2], 87.1 nM; in assay [3], over 5010 nM. In addition, the Max in assay [4] stood at 141%.
Consider `CCO/N=C(\C)c1ccccc1NCC1=NCCN1`, for which the EC50 was over 5010 nM in assay [1], 52.5 nM in assay [2] and over 5010 nM in assay [3]. The Max in assay [4] turned out to be 102%.
For the molecule `c1ccc(-c2cnoc2)c(NCC2=NCCN2)c1`, the results for the EC50 in assay [1], in assay [2] and in assay [3] were over 100000 nM, 45.7 nM and over 100000 nM, respectively.
`c1ccc(-c2ccno2)c(NCC2=NCCN2)c1`: the EC50 in assay [1] was 2.88 nM; in assay [2] it was 0.794 nM; in assay [3], 3.72 nM. Besides, the IC50 was 35.5 nM in assay [5], 132 nM in assay [6] and 38 nM in assay [7].
Regarding `Cc1nc(-c2ccccc2NCC2=NCCN2)no1`, the EC50 in assay [1] is over 5010 nM; in assay [2], 724 nM; in assay [3], 676 nM.
Taken in the same sequence, the figures for `Cc1ccsc1-c1ccccc1NCC1=NCCN1` were 49 nM, 0.851 nM and 112 nM.
As to `CO/N=C/c1ccccc1NCC1=NCCN1`, the EC50 in assay [1] is over 5010 nM; in assay [2], 51.3 nM; in assay [3], over 5010 nM. In addition, the IC50 is 282 nM in assay [5], 162 nM in assay [6] and 42.7 nM in assay [7]. For the same molecule, the Max in assay [4] was found to be 94%.
In the case of `c1cnc(-c2ccccc2NCC2=NCCN2)nc1`, the EC50 was 81.3 nM in assay [1], 10 nM in assay [2] and 77.6 nM in assay [3]. Also, the IC50 in assay [5] is 191 nM; in assay [6], 2190 nM; in assay [7], 417 nM.
Consider `c1ccc(-c2cnccn2)c(NCC2=NCCN2)c1`, for which the EC50 in assay [1] was 182 nM; in assay [2], 4.57 nM; in assay [3] it was 339 nM.
Take `Cc1ncoc1-c1ccccc1NCC1=NCCN1`: the figures for the EC50 in assay [1], in assay [2] and in assay [3] were over 100000 nM, 15.1 nM and over 100000 nM, respectively. Moreover, the IC50 in assay [5] was 191 nM; in assay [6], 324 nM; in assay [7] it was 347 nM.
With `c1csc(-c2ccccc2NCC2=NCCN2)c1`, the EC50 in assay [1] is 18.2 nM; in assay [2] it was 2.24 nM; in assay [3], 5.75 nM.
Turning to `CC/C(=N\OC)c1ccccc1NCC1=NCCN1`, the EC50 in assay [1] was over 100000 nM; in assay [2] it was 3.31 nM; in assay [3], over 100000 nM. Moreover, the Max in assay [4] came out at 112%.
On to `Cc1ccc(-c2ccccc2NCC2=NCCN2)o1`, for which the EC50 in assay [1] is over 2000 nM; in assay [2], 2.69 nM; in assay [3] it was 46.8 nM.
On to `c1ccc(-c2ncco2)c(NCC2=NCCN2)c1`, for which the EC50 in assay [1] is 5.01 nM; in assay [2] it was 0.661 nM; in assay [3] it was 1.62 nM. The IC50 is 45.7 nM in assay [5], 447 nM in assay [6] and 40.7 nM in assay [7].
Turning to `c1ccc(-c2cnco2)c(NCC2=NCCN2)c1`, the EC50 is over 5010 nM in assay [1], 17.4 nM in assay [2] and over 5010 nM in assay [3]. Further, the IC50 was 457 nM in assay [5], 229 nM in assay [6] and 295 nM in assay [7].
`Cc1nc(-c2ccccc2NCC2=NCCN2)co1`: the EC50 is over 5010 nM in assay [1], 324 nM in assay [2] and over 5010 nM in assay [3].
For the molecule `Nc1nccc(-c2ccccc2NCC2=NCCN2)n1`, the EC50 was 28.8 nM in assay [1], 42.7 nM in assay [2] and over 5010 nM in assay [3].
For the molecule `c1ccc(-c2ccccc2NCC2=NCCN2)nc1`, the EC50 was 41.7 nM in assay [1], 6.76 nM in assay [2] and 30.2 nM in assay [3]. In addition, the results for the IC50 in assay [5], in assay [6] and in assay [7] were 81.3 nM, 589 nM and 117 nM, respectively.
On to `c1coc(-c2ccccc2NCC2=NCCN2)c1`, for which the EC50 was 16.2 nM in assay [1], 0.468 nM in assay [2] and 6.31 nM in assay [3].
